According to ChEMBL document CHEMBL1921735, “Antibacterial optimization of 4-aminothiazolyl analogues of the natural product GE2270 A: identification of the cycloalkylcarboxylic acids” (J Med Chem, 2011):
≈ marks a conversion by molar mass, not a printed value. Calls of active or inactive are those of the source.

Assays:
Staphylococcus aureus [1] = assay: Antibacterial activity against methicillin-resistant Staphylococcus aureus isolate A4.018 by CLSI M07-A8 method; format: functional
Enterococcus faecalis [2] = assay: Antibacterial activity against Enterococcus faecalis isolate NB04025 infected in CD1 mouse assessed as protection against bacterial infection administered immediately after infection measured on day 5; format: functional; conditions: isolate NB04025, 120 h
Method in brief: (§1)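 Mouse lethal systemic infection: ip injection of 1 × 10^8 cfu/mouse (10−100× minimal lethal dose), E. faecalis in 50% sterile rat fecal extract, S. aureus in 0.9% NaCl. Therapy by tail-vein bolus at several doses, six mice per group. Started immediately for E. faecalis; at 1 and 5 h post-inoculation for S. aureus.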

Enterococcus faecalis [3] = assay: Antibacterial activity against Enterococcus faecalis ATCC 29212 by CLSI M07-A8 method; format: functional
Method in brief: (§2)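 Broth microdilution MIC run per CLSI M07-A8 (2009).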

Enterococcus faecium = assay: Antibacterial activity against Enterococcus faecium 7130724 by CLSI M07-A8 method; format: functional; method in brief: as §2
Streptococcus pyogenes = assay: Antibacterial activity against Streptococcus pyogenes ATCC BAA-595 by CLSI M07-A8 method; format: functional; method in brief: as §2
Streptococcus pneumoniae = assay: Antibacterial activity against Streptococcus pneumoniae by CLSI M07-A8 method; format: functional, organism-based; method in brief: as §2
Staphylococcus aureus [4] = assay: Antibacterial activity against GE2270-A-resistant Staphylococcus aureus harboring tufA G258D mutant gene by CLSI M07-A8 method; format: functional
Staphylococcus aureus [5] = assay: Antibacterial activity against Staphylococcus aureus ATCC 49951 infected in CD1 mouse assessed as protection against bacterial infection administered 5 hrs post infection measured on day 5; format: functional; method in brief: as §1

CNC(=O)C[C@@H]1NC(=O)c2csc(n2)-c2ccc(-c3nc(NC(=O)[C@H](CN)CCC(=O)O)cs3)nc2-c2csc(n2)-c2csc(n2)[C@H]([C@@H](O)c2ccccc2)NC(=O)CNC(=O)c2nc(sc2COC)[C@H](C(C)C)NC(=O)c2nc1sc2C
MIC (Staphylococcus aureus [1]): 1 µg/mL (≈ 0.807 µM)
ED50 (Enterococcus faecalis [2]): > 60 mg/kg
MIC (Enterococcus faecalis [3]): 0.5 µg/mL (≈ 0.403 µM)
MIC (Enterococcus faecium): 1 µg/mL (≈ 0.807 µM)
MIC (Streptococcus pyogenes): > 32 µg/mL
Activity (Streptococcus pneumoniae): Active
Activity (Staphylococcus aureus [4]): inactive
ED50 (Staphylococcus aureus [5]): 9.5 mg/kg

CNC(=O)C[C@@H]1NC(=O)c2csc(n2)-c2ccc(-c3nc(NC(=O)O[C@H]4CC[C@H](N)CC4)cs3)nc2-c2csc(n2)-c2csc(n2)[C@H]([C@@H](O)c2ccccc2)NC(=O)CNC(=O)c2nc(sc2COC)[C@H](C(C)C)NC(=O)c2nc1sc2C
MIC (Staphylococcus aureus [1]): 1 µg/mL (≈ 0.808 µM)
ED50 (Enterococcus faecalis [2]): < 3.3 mg/kg
MIC (Enterococcus faecalis [3]): 0.5 µg/mL (≈ 0.404 µM)
MIC (Enterococcus faecium): 0.5 µg/mL (≈ 0.404 µM)
MIC (Streptococcus pyogenes): 8 µg/mL (≈ 6.46 µM)
Activity (Streptococcus pneumoniae): Active
Activity (Staphylococcus aureus [4]): inactive
ED50 (Staphylococcus aureus [5]): 19.3 mg/kg

CNC(=O)C[C@@H]1NC(=O)c2csc(n2)-c2ccc(-c3nc(NC(=O)c4ccc(C(=O)O)cn4)cs3)nc2-c2csc(n2)-c2csc(n2)[C@H]([C@@H](O)c2ccccc2)NC(=O)CNC(=O)c2nc(sc2COC)[C@H](C(C)C)NC(=O)c2nc1sc2C
MIC (Staphylococcus aureus [1]): 0.25 µg/mL (≈ 0.201 µM)
ED50 (Enterococcus faecalis [2]): 0.8 mg/kg
MIC (Enterococcus faecalis [3]): 0.125 µg/mL (≈ 0.1 µM)
MIC (Enterococcus faecium): < 0.06 µg/mL
MIC (Streptococcus pyogenes): 4 µg/mL (≈ 3.21 µM)
Activity (Streptococcus pneumoniae): Active
ED50 (Staphylococcus aureus [5]): 4.4 mg/kg

CNC(=O)C[C@@H]1NC(=O)c2csc(n2)-c2ccc(-c3nc(NC(=O)OCCCCN)cs3)nc2-c2csc(n2)-c2csc(n2)[C@H]([C@@H](O)c2ccccc2)NC(=O)CNC(=O)c2nc(sc2COC)[C@H](C(C)C)NC(=O)c2nc1sc2C
MIC (Staphylococcus aureus [1]): 1 µg/mL (≈ 0.825 µM)
MIC (Enterococcus faecalis [3]): 0.5 µg/mL (≈ 0.413 µM)
MIC (Enterococcus faecium): 1 µg/mL (≈ 0.825 µM)
MIC (Streptococcus pyogenes): 8 µg/mL (≈ 6.6 µM)
Activity (Streptococcus pneumoniae): Active
Activity (Staphylococcus aureus [4]): inactive
ED50 (Staphylococcus aureus [5]): 6.48 mg/kg

CNC(=O)C[C@@H]1NC(=O)c2csc(n2)-c2ccc(-c3nc(NC(=O)O[C@H]4C[C@@H](C(=O)O)C4)cs3)nc2-c2csc(n2)-c2csc(n2)[C@H]([C@@H](O)c2ccccc2)NC(=O)CNC(=O)c2nc(sc2COC)[C@H](C(C)C)NC(=O)c2nc1sc2C
MIC (Staphylococcus aureus [1]): 0.06 µg/mL (≈ 0.0484 µM)
ED50 (Enterococcus faecalis [2]): 1 mg/kg
MIC (Enterococcus faecalis [3]): 0.06 µg/mL (≈ 0.0484 µM)
MIC (Enterococcus faecium): 0.03 µg/mL (≈ 0.0242 µM)
MIC (Streptococcus pyogenes): 1 µg/mL (≈ 0.807 µM)
Activity (Streptococcus pneumoniae): Active
ED50 (Staphylococcus aureus [5]): 2.9 mg/kg

CNC(=O)C[C@@H]1NC(=O)c2csc(n2)-c2ccc(-c3nc(NC(=O)OCCCC(=O)O)cs3)nc2-c2csc(n2)-c2csc(n2)[C@H]([C@@H](O)c2ccccc2)NC(=O)CNC(=O)c2nc(sc2COC)[C@H](C(C)C)NC(=O)c2nc1sc2C
MIC (Staphylococcus aureus [1]): 0.06 µg/mL (≈ 0.0489 µM)
ED50 (Enterococcus faecalis [2]): 3.1 mg/kg
MIC (Enterococcus faecalis [3]): 0.03 µg/mL (≈ 0.0245 µM)
MIC (Enterococcus faecium): 0.06 µg/mL (≈ 0.0489 µM)
MIC (Streptococcus pyogenes): 1 µg/mL (≈ 0.815 µM)
Activity (Streptococcus pneumoniae): Active
Activity (Staphylococcus aureus [4]): inactive
ED50 (Staphylococcus aureus [5]): 5.4 mg/kg

CNC(=O)C[C@@H]1NC(=O)c2csc(n2)-c2ccc(-c3nc(NC(=O)c4cnc(C(=O)O)cn4)cs3)nc2-c2csc(n2)-c2csc(n2)[C@H]([C@@H](O)c2ccccc2)NC(=O)CNC(=O)c2nc(sc2COC)[C@H](C(C)C)NC(=O)c2nc1sc2C
MIC (Staphylococcus aureus [1]): 0.5 µg/mL (≈ 0.401 µM)
ED50 (Enterococcus faecalis [2]): 2.2 mg/kg
MIC (Enterococcus faecalis [3]): 0.25 µg/mL (≈ 0.201 µM)
MIC (Enterococcus faecium): 0.25 µg/mL (≈ 0.201 µM)
MIC (Streptococcus pyogenes): 8 µg/mL (≈ 6.42 µM)
Activity (Streptococcus pneumoniae): Active
ED50 (Staphylococcus aureus [5]): 13.9 mg/kg

CNC(=O)C[C@@H]1NC(=O)c2csc(n2)-c2ccc(-c3nc(NC(=O)[C@H](C)CCC(=O)O)cs3)nc2-c2csc(n2)-c2csc(n2)[C@H]([C@@H](O)c2ccccc2)NC(=O)CNC(=O)c2nc(sc2COC)[C@H](C(C)C)NC(=O)c2nc1sc2C
MIC (Staphylococcus aureus [1]): 0.25 µg/mL (≈ 0.204 µM)
ED50 (Enterococcus faecalis [2]): 11.1 mg/kg
MIC (Enterococcus faecalis [3]): 0.25 µg/mL (≈ 0.204 µM)
MIC (Enterococcus faecium): 0.5 µg/mL (≈ 0.408 µM)
MIC (Streptococcus pyogenes): 4 µg/mL (≈ 3.27 µM)
Activity (Streptococcus pneumoniae): Active
Activity (Staphylococcus aureus [4]): inactive
ED50 (Staphylococcus aureus [5]): 10.6 mg/kg
